Rad51 HR inh – blocks human Rad51 in homologous recombination. Q06609. hRad51 DNA strand exchange, fluorescence dequenching. inhibition, % at 10 µM. 200,000 tested, 0.085% active. AID 1385;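 active = inhibition above 40% at the single screening dose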;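 also: 0% = DMSO control wells and 100% = blanks with heterologous ssDNA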
Target sequence (Q06609 whole entry, looked up): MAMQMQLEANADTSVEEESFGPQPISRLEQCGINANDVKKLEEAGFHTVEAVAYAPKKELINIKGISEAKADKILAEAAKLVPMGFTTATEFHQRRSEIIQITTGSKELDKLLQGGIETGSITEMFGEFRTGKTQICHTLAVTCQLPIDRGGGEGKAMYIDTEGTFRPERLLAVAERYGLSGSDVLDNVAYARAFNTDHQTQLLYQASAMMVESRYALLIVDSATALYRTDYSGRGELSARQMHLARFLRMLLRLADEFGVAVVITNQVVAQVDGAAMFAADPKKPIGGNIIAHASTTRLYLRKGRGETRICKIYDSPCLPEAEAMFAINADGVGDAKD
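Test system: preformed human Rad51 ssDNA filaments; also added: Donor/quencher-labelled 47-bp dsDNA substrate; doses: 10 µM final, single point; times: 37 °C 15-min filament assembly, 30-min compound preincubation, 15-min exchange; detection: FRET fluorescence dequenching, excitation 485 nm, emission 520 nm; read-out basis: Fluorescence-based percent inhibition, control- and blank-normalised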
Hsp70 activator – Hsp70 transcriptional activation, primary screen | HeLa Hsp70 promoter luciferase reporter, luminescence; scaled: vehicle 0, proteasome-inhibitor control 100% | activation, % at 10 µM | 200,000 tested, 0.04% active | AID 1203;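 active = activation above the mean across all tested compounds plus 3 SD, cutoff set per campaign, cut at about 5.5% in these data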;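 also: 100% = MG132 at 30 µM as the positive control and 0% = DMSO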
HSF1 inh – HSF1 inhibition. NIH3T3-HGL HSE-luciferase, MG132-induced, luminescence 8 h; stronger effect = lower value. activity change, negative = inhibition, % at 7.5 µM (by protocol). 300,000 tested, 0.77% active. AID 2098;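 active = more than half of replicate wells show activity change below -50%, luminescence cut by over half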;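 also: luciferase reports HSF-1 transcriptional activity via heat shock element; 0% = median of DMSO wells and -100% = zero luminescence signal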
HSV augment – increases HSV replication in cells; maximum fold increase; AID 1956; 220,000 tested, 0.005% active; HSV replication augmentation in cells, fold increase; in the data active = maximum fold increase above about 1.5; tested in PC3 cells
HSF-1 act – increases HSF-1 driven luciferase reporter signal. activation, % at 9 µM. NIH3T3-HGL HSF-1 luciferase reporter, MG132, 8 h; 100% = twice DMSO control signal. 300,000 tested, 1.7% active;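 active = mean replicate activation of at least 50% with a set share of replicates each reaching 50%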;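 also: 0% = median of the neutral control wells and 100% = twice that signal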
MDM2 E3 inh – blocks human Mdm2 ubiquitin ligase activity; Q00987; cell-based MDM2 ubiquitination luciferase reporter, 2 h; 0 = plate control, 100 = twice control, blank-subtracted; signal enhancement, % at 5 µM; 210,000 tested, 0.11% active;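 active = signal enhancement of 30% or more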;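 also: luminescence tracks abundance of the self-degrading MDM2-luciferase fusion protein; higher signal means inhibition of MDM2 E3 ligase activity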
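Timing – 2 h compound exposure at 37 °C · Assay system – mammalian cells stably expressing self-ubiquitinating, self-degrading MDM2 E3–luciferase fusion · Amount – 2000 cells seeded into each well · Measure – % luminescence enhancement versus blank-corrected plate control mean · Measured by – SteadyLite luminescence, 15 min reagent step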
* = called active by the depositor; i = inactive; ? = inconclusive; / = no result given. A selection: hits, their analogues and other compounds. The true share with any hit is near 2.6%.

SMILES | Rad51 HR inh | Hsp70 activator | HSF1 inh | HSV augment | HSF-1 act | MDM2 E3 inh
COc1ccc(C(=O)CSc2nnc(CN3CCCCC3)n2-c2ccc(F)cc2)cc1 | 11 | 0 | -3 | i | 9 | 4
COCc1cc(=O)n2[nH]c(C(C)(C)C)cc2n1 | -4 | / | 0 | i | 17 | -12
CCCn1c(NCc2cccc(OC)c2O)nc2ccccc21 | 2 | 0 | 32 | i | 62* | -6
CCOC(=O)C1CN(S(=O)(=O)c2ccc(OC)cc2)c2cc(S(=O)(=O)CC)ccc2O1 (stereo not drawn) | 3 | 0 | -2 | i | -15 | -10
COc1ccc(N=C2SC(C(=O)N3CCN(c4ccccc4)CC3)CC(=O)N2C)cc1 (stereo not drawn) | 0 | 0 | -77* | i | -82 | 0
CNc1oc(C)nc1S(=O)(=O)c1ccccc1 | -4 | 0 | -8 | i | -13 | -15
Cc1cc(C)c(NN=c2c(=O)c3ccccc3c2=O)c(C)c1 | / | 0 | 25 | / | 67* | -22
Cc1ccc2nc(NC(=O)c3ccc(OCC4CCCO4)cc3)sc2c1 (stereo not drawn) | -32 | 0 | 11 | i | 57* | -6
O=C(CSc1nc(=O)n2ccccc2n1)N1CCN(c2ccccc2)CC1 | / | / | -3 | / | 15 | /
COc1cccc2oc3ccc(C#Cc4ccccn4)cc3c(=O)c12 | / | / | 34 | / | 61* | /
Oc1ccccc1-c1nnc(-c2ccc(C(F)(F)F)cc2)o1 | 5 | 0 | -63* | i | -71 | -9
Cc1nc2ccccc2c(N)c1C(=O)/C=C/c1ccccc1 | / | / | 42 | / | 64* | /
CC(NC(=O)c1ccccc1Br)c1ccc2c(c1)CCCC2 (stereo not drawn) | 9 | 0 | 21 | i | 59* | -14
Cc1ccc([N+](=O)[O-])cc1NC(=O)CSc1n[nH]c(-c2cccnc2)n1 | / | / | -87* | / | -90 | /
CCc1cccc(NC(=O)Nc2cccs2)c1 | 3 | 1 | 73 | i | 133* | -13
N#Cc1ccccc1S(=O)(=O)c1ccccc1C(=O)Nc1ccccc1 | -6 | 0 | 0 | i | 14 | -2
O=C1C(C=Nc2ccccc2)=C(O)c2ccccc21 | 5 | 0 | 17 | i | 54* | -78
O=C(COC(=O)c1ccccc1SCC(=O)NC1CCS(=O)(=O)C1)NC1CCS(=O)(=O)C1 (stereo not drawn) | -11 | 0 | 2 | i | 6 | -12
S=c1[nH]nc(-c2ccco2)n1/N=C/C(Cl)=C/c1ccccc1 | 5 | / | 142 | i | 182* | -3
O=C(COc1ccccc1C(=O)O)Nc1ccc(SC(F)F)cc1 | / | 0 | -86* | i | -88 | /
CCOc1cc(/C=C2/SC(=S)N(CC3CCCO3)C2=O)ccc1O (stereo not drawn) | / | 0 | 28 | ? | 73* | /
CCc1ccccc1NC1=NCC(=O)N1Cc1ccccc1 | 15 | 0 | -13 | i | -20 | -11
Cc1ccc(/C=C/C(O)=C2/C(=O)N(C)C3(C)CC2c2ccccc2O3)cc1 (stereo not drawn) | 3 | 0 | 7 | i | 38 | 15
O=C(Nc1ccc2sccc2c1)c1ccc(Cl)s1 | 14 | 0 | 34 | i | 72* | -44
CC1=C(/C=C/C(=O)O)C(C)(C)CCC1 | 5 | 0 | 28 | i | 65* | 2
SMILES | Rad51 HR inh | Hsp70 activator | HSF1 inh | HSV augment | HSF-1 act | MDM2 E3 inh
Cc1ccccc1-c1nc(CN(C)C(C)c2ccon2)c(C)o1 (stereo not drawn) | 19 | 0 | 0 | i | -7 | -1
CCC1CCCCN1C(=O)COC(=O)c1cc2ccccc2cc1O (stereo not drawn) | 0 | 0 | 46 | i | 83* | -6
COc1ccccc1CNS(=O)(=O)c1cc2c3c(c1)CCN3C(=O)CC2 | / | / | -5 | / | 0 | /
CC1CCN(c2ccc(NC(=O)c3ccc([N+](=O)[O-])o3)cc2)CC1 | / | / | 95 | / | 98* | /
CC(=O)N1c2ccc(S(=O)(=O)N3CCC(C(=O)N4CCN(c5ccc(Cl)cc5)CC4)CC3)cc2CC1C (stereo not drawn) | / | / | 1 | / | -10 | /
Cc1oc2c(CN3CCCCC3C)c(O)ccc2c(=O)c1-c1ccc(Br)cc1 (stereo not drawn) | / | / | -10 | / | -12 | /
O=C(NC(=S)Nc1ccc2[nH]c(=O)[nH]c2c1)c1ccccc1[N+](=O)[O-] | / | / | -4 | / | 1 | /
O=C1CCCN1CCCN=c1c([N+](=O)[O-])nn(-c2ccc(Cl)cc2)n1O | -17 | 0 | 33 | i | 62* | -88
CN(CC(=O)NCc1ccccn1)S(=O)(=O)c1ccc(Br)cc1 | 2 | 0 | -3 | i | -6 | -13
Cc1cc(NC(=O)CN2C(=O)NC(C)(c3ccccc3)C2=O)no1 (stereo not drawn) | -1 | 0 | -7 | i | 0 | -7
CC(=O)Oc1ccc2occ(C(=O)c3ccccc3)c2c1 | / | / | 28 | / | 63* | /
CCCNC(=O)[C@H](Cc1c[nH]c2ccccc12)NC(=O)c1ccccc1Cl | -1 | 0 | 11 | i | 4 | -5
O=C(OCCCOC(=O)c1ccc([N+](=O)[O-])o1)c1ccc([N+](=O)[O-])o1 | / | / | -1 | / | 2 | /
Cc1cc(O)c(C=O)c2c1C(=O)Oc1c(CO)c(O)c3c(c1O2)C(O)OC3=O (stereo not drawn) | 66* | 0 | / | i | / | 3
COc1ccc(Cc2nnc(NC(=O)C(C)(C)C)s2)cc1 | 0 | 0 | 2 | i | 9 | -8
O=C1CNC(=S)N1CCCc1ccccc1 | / | / | -4 | / | 9 | /
COC(=O)CC(NC(=O)c1cccs1)c1ccc(OC)c(OC)c1 (stereo not drawn) | -2 | 0 | -14 | i | -12 | -4
CN1CCN(CC(=O)N2N=C(c3cccs3)CC2c2ccco2)CC1 (stereo not drawn) | / | 0 | -58* | i | -65 | 6
O=C(CSc1nnc(Cc2ccccc2)n1Cc1ccccc1)NCc1ccco1 | 7 | 0 | 22 | i | 40 | /
Clc1ccc2ccc3cccnc3c2n1 | / | / | -1 | / | -4 | /
COc1ccc(OCC(O)CN2CCN(Cc3ccc4c(c3)OCO4)CC2)cc1 (stereo not drawn) | 0 | 0 | -1 | i | -12 | -6
Cc1ccc(S(=O)(=O)N2CCC(=O)N2)cc1 | 0 | 0 | 2 | i | -7 | -12
CC1C(=O)C(C)C(c2ccco2)NC1c1ccco1 (stereo not drawn) | 2 | 0 | -64* | i | -71 | -13
O=S(=O)(c1cccs1)N1CCC(Cc2ccccc2)CC1 | 5 | 0 | 1 | i | -17 | -23
COc1cc2c(cc1OC)C(c1cccc([N+](=O)[O-])c1)N(C(=O)CCC(=O)O)CC2 (stereo not drawn) | / | / | 6 | / | -2 | /
O=C(Nc1cccc2ccccc12)c1ccc([N+](=O)[O-])o1 | / | / | 58 | / | 72* | /
CCOc1ccc(N2CSC(=S)N(c3ccc(OCC)cc3)C2)cc1 | -6 | / | -65* | i | -71 | -13
O=C(O)/C=C/c1cn(Cc2ccccc2)nc1-c1cccnc1 | 45* | / | -1 | i | -15 | /

Screening data (PubChem)
